Sampled rows, rich in hits. Any-hit rate of the full collection: about 4.1%.
STAT1 activator = STAT1 signaling activation; NIH 3T3 STAT1-luciferase reporter, IFN-gamma, luminescence; 100% = IFN-gamma alone, no compound; 2.6% of 200,000 active; activation (% of control), % at 5.5 µM;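 active means activation above the screen-wide mean activation plus 3 SD, cut at about 130% in these data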
NF-kB expr up = NF-kB expression increase, human neuronal cells. NF-kB reporter expression; active compounds read high. 1.6% of 190,000 active. fold change at 12.5 µM; in the data active means fold change above about 3.3
FLuc stim CS = firefly luciferase counter-screen for stimulation assays; ATPlite luciferase biochemical, luminescence, 10 min; 0 = ATP-free wells, 1 = DMSO control; 200,000 tested, under 10 active; P08659; activation factor at 10 µM;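 active means luciferase activation factor, scaled between plate controls, of at least 2 with compound at 10 µM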
Target sequence (P08659 whole entry, looked up): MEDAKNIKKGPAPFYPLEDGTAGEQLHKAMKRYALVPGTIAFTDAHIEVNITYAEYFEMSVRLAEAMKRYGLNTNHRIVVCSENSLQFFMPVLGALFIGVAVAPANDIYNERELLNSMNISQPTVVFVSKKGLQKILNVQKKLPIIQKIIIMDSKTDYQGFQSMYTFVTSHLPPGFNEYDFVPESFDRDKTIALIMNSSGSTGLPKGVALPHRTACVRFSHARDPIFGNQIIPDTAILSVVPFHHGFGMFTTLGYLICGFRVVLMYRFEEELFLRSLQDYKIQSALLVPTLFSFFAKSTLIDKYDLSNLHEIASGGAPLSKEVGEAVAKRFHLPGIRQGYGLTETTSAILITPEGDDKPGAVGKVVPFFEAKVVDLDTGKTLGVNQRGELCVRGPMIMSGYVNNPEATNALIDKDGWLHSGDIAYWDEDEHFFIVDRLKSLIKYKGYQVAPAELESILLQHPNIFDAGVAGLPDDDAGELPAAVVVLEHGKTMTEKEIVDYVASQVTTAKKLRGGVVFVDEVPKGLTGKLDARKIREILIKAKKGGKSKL
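System: luciferase plus luciferin reagent, cell-free; medium: PBS as buffer for the ATP substrate; dosing: test compounds dosed from 2 mM stocks in 100% DMSO; timing: 10 min post-reagent at room temperature; measured by: luminescence measurement of luciferase light output; evaluation: luciferase activation, seen as luminescence increase over controls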
FLuc inh counter = inhibits firefly luciferase, flagging false hits in luciferase inhibition screens; 1.5% of 200,000 active; inhibition, % at 10 µM; P08659; ATPLite firefly luciferase biochemical luminescence, 10 min;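 active means inhibition above about 50% when tested at 10 µM, limit read from the data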
APP 5'UTR act = APP 5'UTR luciferase reporter activation | AID 1276 | 1% of 190,000 active | activation, % at 2 µM | SH-SY5Y APP 5'UTR luciferase reporter, luminescence; zero percent = DMSO vehicle wells;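 active means activation above a set limit, based on mean plus 3 SD of controls, cut at about 140% in these data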
Hits are given with their value; - = inactive; . = not tested or not shown.

SMILES	STAT1 activator	NF-kB expr up	FLuc stim CS	FLuc inh counter	APP 5'UTR act
Cc1ccc(NC(=O)c2ccc(OC(=O)COc3ccc(Cl)c(C)c3)cc2)cc1	140	-	-	-	-
O=S(=O)(N=S(N1CCCCC1)N1CCCCC1)c1ccccc1	-	-	-	-	-
Fc1ccccc1/C=C/c1ccc2ccccc2n1	-	6.7	-	87	196
CCc1cccc2c(C(=O)COC(=O)c3ccc(O)cc3)c[nH]c12	131.6	-	-	-	-
COc1ccc2c(c1)CCC1C2=NN(/C(C)=C\C(C)=O)C1c1ccc(F)cc1 (stereo unspecified)	130	-	-	-	-
Cc1cccc(-c2noc(CCc3ccccc3)n2)c1	-	-	-	-	-
CCOc1ccc(NC(=O)Nc2cc(C)ccc2F)cc1	129	-	-	-	-
N#C/C(=C\c1ccccn1)c1nc2ccccc2s1	-	-	-	68	-
CC(/C=N\N1CCN(c2ccc(Cl)cc2)CC1)=C\c1ccccc1	-	-	-	-	-
CCN1CCN(Cc2nc3c(c(=O)n(C)c(=O)n3C)n2Cc2ccccc2Cl)CC1	-	-	-	-	-
Nc1nnc(SCC(=O)c2ccco2)s1	-	-	-	-	-
COc1cccc(/C(N)=N/OC(=O)Cc2ccccc2[N+](=O)[O-])c1	130	-	-	-	-
O=c1oc(-c2ccco2)nc2sc3c(c12)CCCC3	-	-	-	79	-
Cc1ccc(S(=O)(=O)c2c(C)nn(C(C)(C)C)c2OC(=O)c2ccco2)cc1	138	-	-	-	-
COc1cccc(CCC(=O)O)c1OC	-	-	.	.	-
CCCCn1c(/C=N/Nc2nc3ccccc3[nH]2)nc2ccccc21	-	-	-	-	-
O=C(CCl)Nc1ccc2c(c1)OCO2	-	-	-	-	-
O=C(N/N=C/c1cc([N+](=O)[O-])ccc1O)c1ccc2c(c1)OCCO2	-	-	-	70	-
CCC(=O)Nc1nnc(SCC(=O)N2c3ccccc3CC2C)s1 (stereo unspecified)	-	-	-	-	-
Brc1ccccc1-c1nnc(COc2cccc3cccnc23)o1	-	-	-	-	-
O=C(NCc1ccco1)c1ccc(-c2ccccc2Cl)o1	-	-	-	-	-
COC(=O)/C(=C\Nc1ccccc1N)c1ncc(C(F)(F)F)cc1Cl	-	3.3	-	-	-
O=C(c1ccco1)N1CCN(c2ccc(Cl)cc2)CC1	134	-	-	-	-
CC1(C)Cc2nc3sc(C(=O)O)c(N)c3cc2CS1	-	-	-	-	-
Nc1cccc(-c2nc3ccc(N)cc3s2)c1	-	-	-	93.0	-
SMILES	STAT1 activator	NF-kB expr up	FLuc stim CS	FLuc inh counter	APP 5'UTR act
O=C(Nc1ccc(Cl)cn1)c1cc2ccccc2o1	-	9.2	-	64	205
CCOC(=O)c1nn(-c2cccc(Cl)c2)c2nc(Nc3ccccc3)cc(=O)n12	-	-	-	-	-
CCc1nnc(NC(=O)CSc2nnc(-c3ccccc3OC)n2-c2ccc(C)cc2)s1	-	-	-	-	-
Cc1c(C(=O)Nc2ccc(N3CCOCC3)cc2)oc2ccccc12	-	-	-	-	-
Nc1ccccc1C(=O)N=Nc1[nH]c(N)c2ccccc12	-	-	-	79	-
COc1cccc(-c2nc3ccccc3c(=O)o2)c1	-	-	-	52	-
Cc1ccccc1-c1nc2ccccc2[nH]1	133	-	-	-	-
CC1=NC(=O)C(N=Nc2ccccc2)N1c1ccccc1 (stereo unspecified)	-	4.4	-	-	-
O=C(N/N=C/c1cccc([N+](=O)[O-])c1)C1CC1c1ccccc1 (stereo unspecified)	-	-	-	-	-
Cc1cc(C(=O)COc2cccnc2[N+](=O)[O-])c(C)n1Cc1ccco1	-	-	-	-	-
Cc1ccc(N=C/C(C(=O)C(F)(F)F)=C(\O)c2cccs2)cc1	-	-	-	-	189.6
CN=CC1=C(O)C(C(=O)OC)C(C)(C)CC1=O (stereo unspecified)	-	-	-	-	-
O=C(/C=C/c1cccs1)N1CCc2ccccc21	134	8.1	-	92	187
Cc1nnc2c(NC(C)C)nc3ccccc3n12	-	-	-	-	-
Cc1c(C(=O)Oc2ccc(-c3cnc4ccccc4n3)cc2)cccc1[N+](=O)[O-]	-	-	-	-	-
O=[N+]([O-])c1ccc(-c2nc(=S)c3c(o2)CCCC3)cc1	-	-	-	-	-
Cc1cccc(NC(=S)NNC(=O)c2csc(C)c2)c1	-	-	-	57	-
Cc1ccc(-c2nc(-c3ccccc3)no2)cc1	148	10	-	78	-
CCOC(=O)N1CCN(c2ccc(O)cc2)CC1	-	3.5	-	-	-
CCc1ccccc1NC(=S)NCc1cccn1C	-	-	-	-	-
CCc1ccc2oc(-c3cccc(N)c3)nc2c1	-	3.9	-	86	-
CC(=O)NCc1ccc(C(=O)CCl)cc1	-	-	-	-	-
Cc1ccnc(N2C(=O)c3cccc4c([N+](=O)[O-])ccc(c34)C2=O)c1	-	4.7	-	-	-
COCCn1nnnc1C1(N(Cc2cc3cc(C)ccc3[nH]c2=O)CC2CCCO2)CCN(C)CC1 (stereo unspecified)	.	.	-	-	.
Cc1cc(C)n(/N=C/c2cccc([N+](=O)[O-])c2)c(=O)c1	-	-	-	-	-
SMILES	STAT1 activator	NF-kB expr up	FLuc stim CS	FLuc inh counter	APP 5'UTR act
O=C(c1ccc2ccccc2c1)N1CCN(c2ccc([N+](=O)[O-])c(N3CCOCC3)c2)CC1	-	-	-	-	-
CC(=O)NC(=O)c1ccc(-c2ccc(Cl)cc2)o1	-	-	-	-	-
O=C(Nc1ccc(Br)cn1)c1cccc(-c2cc3ccccc3oc2=O)c1	144	-	-	-	-
Cc1ccc(OC(=O)Nc2ccccc2)cc1	144.0	-	-	51.0	-
CCN(CC)CCn1nc2c3c(cccc3c1=O)-c1ccccc1-2	230	-	-	-	-
CC(NC(=O)COc1ccccc1)C(c1cccs1)N1CCCC1 (stereo unspecified)	-	-	-	-	-
O=C(NCC1OCCCN1S(=O)(=O)c1cc(F)ccc1F)C(=O)NC1CCCCCC1 (stereo unspecified)	138	-	-	-	-
CCc1cccc2c(C(=O)COC(=O)c3ccccc3)c[nH]c12	143.0	-	-	-	-
Cc1cc2c(cc(C(=O)N3CCC(C(=O)N4CCCC4)CC3)n2Cc2c(F)cccc2Cl)o1	-	-	-	-	-
N=C1C(c2nc(-c3cccc([N+](=O)[O-])c3)cs2)=C(O)CN1NC(=O)c1ccco1	-	-	-	-	-
CC(C)Cc1ccc(/C=C/C(=O)NC2CC2)cc1	146.9	-	-	-	-
CC1(C)O[C@@H]2C[C@H]3[C@@H]4C[C@H](F)C5=CC(=O)CC[C@]5(C)[C@H]4[C@@H](O)C[C@]3(C)[C@]2(C(=O)CO)O1	135	-	-	-	-
CC1=NC(=O)C(N=Nc2ccccc2C)N1c1ccccc1 (stereo unspecified)	-	.	.	.	-
Cc1occc1-c1nc(-c2ccncc2)no1	-	-	-	-	-
COc1ccc(-c2noc(CN(C)S(=O)(=O)c3ccccc3)n2)cc1OC	-	.	.	.	-
Cc1ccccc1NC(=O)/C(C#N)=C\c1ccsc1	-	-	-	-	-
CCN(Cc1ccccc1)C(=O)C1CCN(CC2CC=CCC2)CC1 (stereo unspecified)	-	-	-	-	-

Bioassay records: PubChem, several laboratories
